Experimental data: ChEMBL document CHEMBL1140764, “Chromen-based TNF-alpha converting enzyme (TACE) inhibitors: design, synthesis, and biological evaluation” (Bioorg Med Chem, 2008); call rule not given here

Legend:
[1] = molecular target: Disintegrin and metalloproteinase domain-containing protein 17 (Homo sapiens, UniProt P78536); assay: Inhibition of human TACE
[2] = molecular target: 72 kDa type IV collagenase (Homo sapiens, UniProt P08253); assay: Inhibition of human recombinant MMP2
In short: (§1)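 Recombinant human MMP-2 or MMP-9 catalytic domain with fluorogenic quenched peptide Mca-Pro-Leu-Gly-Leu-Dpa-Ala-Arg-NH2. Cleavage releases Mca. Fluorescence read at excitation 324, emission 420, and the rate of emission change is taken as enzyme activity. IC50 values are means of three experiments.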

[3] = molecular target: Matrix metalloproteinase-9 (Homo sapiens, UniProt P14780); assay: Inhibition of human recombinant MMP9; in short: as §1
Sequence of Matrix metalloproteinase-9 (P14780 whole entry): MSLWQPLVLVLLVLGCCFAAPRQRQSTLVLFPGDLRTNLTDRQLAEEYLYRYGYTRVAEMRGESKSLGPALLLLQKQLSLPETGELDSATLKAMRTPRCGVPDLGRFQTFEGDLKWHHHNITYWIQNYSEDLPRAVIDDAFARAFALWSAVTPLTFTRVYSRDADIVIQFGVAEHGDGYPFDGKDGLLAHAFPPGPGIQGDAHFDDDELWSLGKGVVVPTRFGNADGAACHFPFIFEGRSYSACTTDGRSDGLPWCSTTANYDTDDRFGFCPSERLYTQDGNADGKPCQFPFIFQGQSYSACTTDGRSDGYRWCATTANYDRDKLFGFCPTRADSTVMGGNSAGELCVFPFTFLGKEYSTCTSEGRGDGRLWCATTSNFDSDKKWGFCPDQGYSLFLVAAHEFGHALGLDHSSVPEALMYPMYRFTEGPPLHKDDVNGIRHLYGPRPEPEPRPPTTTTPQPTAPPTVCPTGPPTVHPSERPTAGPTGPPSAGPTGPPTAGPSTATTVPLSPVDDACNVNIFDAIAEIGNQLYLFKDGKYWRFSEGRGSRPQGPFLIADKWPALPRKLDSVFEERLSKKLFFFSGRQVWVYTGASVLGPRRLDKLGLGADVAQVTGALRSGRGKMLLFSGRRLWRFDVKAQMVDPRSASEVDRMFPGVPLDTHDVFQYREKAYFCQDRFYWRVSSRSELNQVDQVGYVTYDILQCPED

RAW264.7 [4] = assay: Inhibition of TNFalpha production in mouse RAW264.7 cells after 24 hrs by ELISA; format: functional, cell-based; conditions: RAW264.7, 24 h
In short: (§2)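 RAW264.7 cells cultured with inhibitors for 24 h. Secreted TNF-α in culture supernatant quantified by ELISA following the kit instructions. IC50 values are means of three experiments; line 3 is the single-concentration 10 μM result.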

RAW264.7 [5] = assay: Inhibition of NO production in mouse RAW264.7 cells at 10 uM after 24 hrs by ELISA; format: functional, cell-based; conditions: in the assay text read “by Griess assay” for “by ELISA”
In short: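 RAW264.7 cells cultured with inhibitors for 24 h. NO2- accumulation in medium taken as NO output: supernatant mixed 1:1 with Griess reagent (1% sulfanilamide, 0.1% naphthylethylenediamine dihydrochloride, 2% phosphoric acid), 10 min at room temperature, absorbance at 540 nm against a NaNO2 standard curve. Single concentration 10 μM. Means of three experiments.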

RAW264.7 [6] = assay: Inhibition of TNFalpha production in mouse RAW264.7 cells at 10 uM after 24 hrs by ELISA; format: functional, cell-based; in short: as §2

Sequence of 72 kDa type IV collagenase (P08253 whole entry, the tested form may be a part): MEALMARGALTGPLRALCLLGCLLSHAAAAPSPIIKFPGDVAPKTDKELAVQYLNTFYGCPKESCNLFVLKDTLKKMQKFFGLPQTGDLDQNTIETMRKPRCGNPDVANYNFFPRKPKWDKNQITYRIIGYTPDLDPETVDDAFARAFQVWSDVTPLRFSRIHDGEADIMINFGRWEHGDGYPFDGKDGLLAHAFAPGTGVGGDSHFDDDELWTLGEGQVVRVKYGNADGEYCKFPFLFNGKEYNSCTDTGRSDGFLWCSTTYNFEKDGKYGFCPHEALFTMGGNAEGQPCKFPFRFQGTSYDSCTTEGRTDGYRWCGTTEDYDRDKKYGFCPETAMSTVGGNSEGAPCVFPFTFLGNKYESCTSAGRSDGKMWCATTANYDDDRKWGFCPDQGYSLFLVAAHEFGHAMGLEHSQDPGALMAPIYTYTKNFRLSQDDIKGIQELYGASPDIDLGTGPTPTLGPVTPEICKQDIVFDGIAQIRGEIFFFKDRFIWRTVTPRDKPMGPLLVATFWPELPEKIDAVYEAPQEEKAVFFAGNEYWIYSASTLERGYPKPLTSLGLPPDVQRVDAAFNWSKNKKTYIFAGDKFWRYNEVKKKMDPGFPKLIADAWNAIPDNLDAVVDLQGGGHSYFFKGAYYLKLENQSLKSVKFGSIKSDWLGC
Sequence of Disintegrin and metalloproteinase domain-containing protein 17 (P78536 whole entry, the tested form may be a part): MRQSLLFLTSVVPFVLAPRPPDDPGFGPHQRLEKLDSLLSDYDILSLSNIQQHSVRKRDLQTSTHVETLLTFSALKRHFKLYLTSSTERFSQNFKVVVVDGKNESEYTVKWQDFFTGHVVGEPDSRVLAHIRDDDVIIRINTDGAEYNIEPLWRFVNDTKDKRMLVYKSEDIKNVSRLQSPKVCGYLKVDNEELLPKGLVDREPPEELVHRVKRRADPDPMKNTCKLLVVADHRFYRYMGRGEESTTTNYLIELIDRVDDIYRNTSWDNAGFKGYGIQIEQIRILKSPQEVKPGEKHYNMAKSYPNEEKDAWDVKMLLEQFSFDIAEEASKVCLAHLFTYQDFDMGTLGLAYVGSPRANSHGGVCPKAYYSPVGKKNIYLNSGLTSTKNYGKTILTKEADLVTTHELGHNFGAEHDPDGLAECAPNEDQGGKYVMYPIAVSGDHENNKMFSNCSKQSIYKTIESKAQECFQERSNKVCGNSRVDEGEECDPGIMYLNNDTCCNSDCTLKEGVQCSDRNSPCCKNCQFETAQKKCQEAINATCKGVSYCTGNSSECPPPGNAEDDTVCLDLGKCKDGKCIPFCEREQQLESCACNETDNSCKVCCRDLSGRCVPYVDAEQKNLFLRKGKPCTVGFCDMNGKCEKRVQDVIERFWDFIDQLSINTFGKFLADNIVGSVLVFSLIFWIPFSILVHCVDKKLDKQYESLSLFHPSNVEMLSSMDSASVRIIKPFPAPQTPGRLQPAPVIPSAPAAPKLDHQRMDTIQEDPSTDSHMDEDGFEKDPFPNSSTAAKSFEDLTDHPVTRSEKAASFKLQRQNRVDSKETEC

SMILES	IC50 [1]	IC50 [2]	IC50 [3]	IC50 (RAW264.7 [4])	IC50 (RAW264.7 [5])	IC50 (RAW264.7 [6])
COc1ccc2oc(=O)c(CC(C)C(=O)NO)cc2c1 (configuration not stated)	36 nM			220 nM	Not Active	
C/C=C/C=C\C=C1\C=C(CCC(=O)NO)C(=O)OC1	28 nM	6 nM	0.023 µM	8800 nM	Not Active	
Cc1ccc2oc(=O)c(CC(C)C(=O)NO)cc2c1 (configuration not stated)	3 nM	1040 nM	> 10 µM	320 nM	Not Active	
C=CCC(Cc1cc2cc(C)ccc2oc1=O)C(=O)NO (configuration not stated)	30 nM			520 nM	Not Active	
Cc1ccc2oc(=O)c(CC(Cc3ccccc3)C(=O)NO)cc2c1 (configuration not stated)	5 nM			540 nM	Not Active	

Second part, the molecule after the results:

IC50 [1]	IC50 [2]	IC50 [3]	IC50 (RAW264.7 [4])	IC50 (RAW264.7 [5])	IC50 (RAW264.7 [6])	SMILES
150 nM	200 nM	1.41 µM	5640 nM	Not Active		O=C(CCc1cc2ccccc2oc1=O)NO
60 nM	230 nM	3.05 µM	1300 nM	Not Active		Cc1ccc2oc(=O)c(CCC(=O)NO)cc2c1
840 nM	860 nM	24.5 µM	13000 nM	Not Active		O=C(CCc1cc2cc(Br)ccc2oc1=O)NO
550 nM	1470 nM	16.4 µM	25600 nM	Not Active		O=C(CCc1cc2cc(Cl)ccc2oc1=O)NO
110 nM	590 nM	5.66 µM	2210 nM	Not Active		COc1ccc2oc(=O)c(CCC(=O)NO)cc2c1
12400 nM				Not Active	Not Active	CC(C)(C)c1ccc2oc(=O)c(CCC(=O)NO)cc2c1
